Experimental findings from ChEMBL document CHEMBL4433203, “Design, synthesis, and evaluation of isoflavone analogs as multifunctional agents for the treatment of Alzheimer's disease” (Eur J Med Chem, 2019) are described below.

Series [1] deals with T1, Histamine H3 receptor (Homo sapiens, UniProt Q9Y5N1). The series can be described thus: Inhibition of human H3R expressed in methylhistamine-induced human H3-bla U2OS cells incubated for 30 mins by beta-lactamase complementation technology. The series is classed as cell-based. A digest of the protocol:
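H3-bla U2OS cells co-express human H3R-Gal4-VP16 (TEV site) and β-arrestin/TEV protease with a UAS-β-lactamase reporter. IC50 came from log concentration-inhibition curves. Triplicates, three independent experiments.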

The target in the next series is T2, Acetylcholinesterase (Mus musculus, UniProt P21836).
T2 sequence (P21836 whole entry): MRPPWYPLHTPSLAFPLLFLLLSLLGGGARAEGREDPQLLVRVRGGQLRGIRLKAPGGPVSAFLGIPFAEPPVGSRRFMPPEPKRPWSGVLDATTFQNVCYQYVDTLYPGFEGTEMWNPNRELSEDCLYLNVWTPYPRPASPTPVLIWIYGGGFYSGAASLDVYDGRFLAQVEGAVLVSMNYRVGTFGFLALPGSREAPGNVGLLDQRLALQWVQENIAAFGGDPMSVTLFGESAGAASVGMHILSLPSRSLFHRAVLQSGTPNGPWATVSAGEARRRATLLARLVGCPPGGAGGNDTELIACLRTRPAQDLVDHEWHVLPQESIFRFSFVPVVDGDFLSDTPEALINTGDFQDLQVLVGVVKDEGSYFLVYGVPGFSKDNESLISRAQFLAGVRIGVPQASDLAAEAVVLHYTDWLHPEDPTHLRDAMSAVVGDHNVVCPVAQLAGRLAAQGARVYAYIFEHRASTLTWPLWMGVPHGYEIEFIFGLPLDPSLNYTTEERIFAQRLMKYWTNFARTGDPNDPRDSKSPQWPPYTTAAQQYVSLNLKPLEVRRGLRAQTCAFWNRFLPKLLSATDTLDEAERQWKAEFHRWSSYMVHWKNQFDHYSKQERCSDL
The series can be described thus: Inhibition of mouse brain AChE using acetylthiocholine iodide as substrate measured after 30 mins by Ellman's method.

Series [2] deals with T1, Histamine H3 receptor. The series can be described thus: Inhibition of human H3R expressed in methylhistamine-induced human H3-bla U2OS cells at 10 uM incubated for 30 mins by beta-lactamase complementation technology relative to control. The series is classed as cell-based.
Series [3] in a line: Antioxidant activity assessed as AAPH radical scavenging activity preincubated for 15 mins with fluorescein before AAPH addition and recorded every 2 mins for 160 mins by ORAC-FL assay. The format is functional. An outline of the steps:
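ORAC-FL assay in 75 mM PBS, pH 7.4. Compound was preincubated with fluorescein (20 nM final) for 15 min at 37 °C, then AAPH (18 mM final) was added. Fluorescence (ex 460/em 520 nm) was read every 2 min for 160 min. Net area under the decay curve, blank-normalized, is expressed as µM Trolox equivalents per µM compound. Duplicates, ≥3 independent assays.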

The next series deals with Cholinesterase (Mus musculus, UniProt Q03311). The series can be described thus: Inhibition of mouse plasma BuChE using S-butyrylacetylthiocholine iodide as substrate measured after 30 mins by Ellman's method relative to control. A general note: Ellman's reagent forms a yellow product with free thiols.
Series [4] addresses T3, Acetylcholinesterase (Mus musculus) (UniProt P21836).
T3 sequence (whole entry): T2 sequence (P21836 whole entry)
The settings on record: at 10 µM.

A short description of series [5]: Cytotoxicity in human SH-SY5Y cells assessed as reduction in cell viability after 72 hrs incubation by MTT assay. (In general: Tetrazolium assays rely on reduction of a dye to a coloured formazan, in cell work by metabolically active cells.)
The test system of another series is SH-SY5Y. The series can be described thus: Neuroprotective activity against copper-induced cytotoxicity in human SH-SY5Y cells expressing APP Swedish mutant assessed as increase in cell viability at 10 uM pre-incubated for 2 hrs followed by copper addition and measured after 24 hrs by MTT assay. The format is functional, cell-based.
For series [6], the system named is BV-2. The series can be described thus: Antiinflammatory activity in mouse BV2 cells assessed as reduction in LPS-induced IL-6 production at 10 uM pretreated for 1 hr followed by LPS challenge and measured after 24 hrs by ELISA assay. The series is classed as functional, cell-based. For orientation: In an ELISA, binding on a coated surface is turned into a signal by an enzyme label.

The test system of series [7] is BV-2. The series can be described thus: Antiinflammatory activity in mouse BV2 cells assessed as reduction in LPS-induced TNF-alpha production at 10 uM pretreated for 1 hr followed by LPS challenge and measured after 24 hrs by ELISA assay. The series is classed as functional, cell-based.

Activity calls are given as the source filed them. The calls are words filed in the database; no cut-off is given here.

What is called IC50 is the concentration that gives 50% inhibition. What is called inhibition is the drop in the measured response relative to a control, in per cent. The term CC50 denotes the concentration that lowers cell viability or growth by half.

T1 sequence (Q9Y5N1 whole entry, the tested form may be a part): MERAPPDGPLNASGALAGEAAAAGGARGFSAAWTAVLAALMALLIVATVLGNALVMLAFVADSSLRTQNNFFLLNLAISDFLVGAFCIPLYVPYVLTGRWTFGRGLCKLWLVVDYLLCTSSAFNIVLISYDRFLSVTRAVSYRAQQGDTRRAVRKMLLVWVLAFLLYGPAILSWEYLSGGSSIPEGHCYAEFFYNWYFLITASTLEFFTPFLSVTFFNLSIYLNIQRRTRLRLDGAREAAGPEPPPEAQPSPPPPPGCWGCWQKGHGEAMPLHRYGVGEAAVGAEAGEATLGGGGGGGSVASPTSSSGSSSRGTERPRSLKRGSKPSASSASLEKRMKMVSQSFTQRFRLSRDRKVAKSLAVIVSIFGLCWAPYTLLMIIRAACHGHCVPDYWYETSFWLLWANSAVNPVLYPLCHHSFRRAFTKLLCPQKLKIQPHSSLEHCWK
Chain of Cholinesterase (Q03311 whole entry): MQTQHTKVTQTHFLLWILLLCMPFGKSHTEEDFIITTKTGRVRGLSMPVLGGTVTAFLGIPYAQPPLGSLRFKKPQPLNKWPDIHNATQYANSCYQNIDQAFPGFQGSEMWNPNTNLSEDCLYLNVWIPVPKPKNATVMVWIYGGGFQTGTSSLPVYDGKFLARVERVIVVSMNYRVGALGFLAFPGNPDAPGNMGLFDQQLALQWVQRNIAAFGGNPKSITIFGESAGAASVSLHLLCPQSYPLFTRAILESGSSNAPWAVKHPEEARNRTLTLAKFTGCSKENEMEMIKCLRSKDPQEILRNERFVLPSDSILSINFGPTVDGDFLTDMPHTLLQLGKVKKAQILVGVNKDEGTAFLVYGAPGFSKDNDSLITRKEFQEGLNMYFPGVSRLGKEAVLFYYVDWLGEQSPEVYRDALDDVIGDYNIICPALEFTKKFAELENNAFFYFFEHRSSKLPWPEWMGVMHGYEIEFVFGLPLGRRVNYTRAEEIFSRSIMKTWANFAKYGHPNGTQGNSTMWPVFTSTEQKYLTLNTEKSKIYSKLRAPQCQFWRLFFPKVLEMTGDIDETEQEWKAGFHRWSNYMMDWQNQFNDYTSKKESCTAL

As to `COc1ccc(-c2coc3cc(OCCOCCN4CCCCC4)ccc3c2=O)cc1`, the 50% inhibitory concentration (IC50) on Histamine H3 receptor [1] (read-out: IC50), on Acetylcholinesterase (read-out: IC50) and at Cholinesterase (read-out: IC50) was over 50 µM each time. Further, the values for the inhibition (against Histamine H3 receptor [2]; in [4]) were 30.3% and 35%, respectively. For the same compound, the Activity in series [3] is 0.01 equiv/µM.
`COc1ccc(-c2coc3cc(OCCN)ccc3c2=O)cc1.Cl`: the concentration for half-maximal inhibition (IC50) result at Histamine H3 receptor [1] (u2os) was “Not Active”; on Acetylcholinesterase (read-out: IC50), over 50 µM; against Cholinesterase, “Not Active”. Also, the inhibition at Histamine H3 receptor [2] is -6.69%; in series [4], 16.9%. Besides, the Activity in series [3] turned out to be 0.08 equiv/µM.
As for `S=C(NC1CCCCC1)N1CCC(c2cnc[nH]2)CC1` [THIOPERAMIDE], the inhibition against Histamine H3 receptor [2] amounted to 71.1%. Besides, the 50% cytotoxic concentration (CC50) at 72 h in series [5] (SH-SY5Y cells) came out at 85.8 µM.
Turning to `COc1ccc(-c2coc3cc(OCCCCN4CCCCC4)ccc3c2=O)cc1`, the values for the IC50 at Histamine H3 receptor [1] (read-out: IC50), on Acetylcholinesterase (read-out: IC50) and at Cholinesterase (read-out: IC50) were 0.73 µM, 3.98 µM and 8.83 µM, respectively. The Activity in [3] is 0.07 equiv/µM.
In the case of `CCN(C)C(=O)Oc1cccc([C@H](C)N(C)C)c1` [RIVASTIGMINE], the cytotoxic concentration (CC50) at 72 h in series [5] (SH-SY5Y cells) was 67.8 µM.
On to `O=c1c(-c2ccc(OCCN3CCCCC3)cc2)coc2cc(OCCCCN3CCCCC3)ccc12`, for which the results for the IC50 at Histamine H3 receptor [1] (read-out: IC50), at Acetylcholinesterase (read-out: IC50) and on Cholinesterase (read-out: IC50) were 0.41 µM, 0.2 µM and 2.49 µM, respectively. Besides, the inhibition against Histamine H3 receptor [2] stood at 72.4%; in [4] it was 85.1%. Further, in series [3], the Activity came out at 0.11 equiv/µM.
`COc1ccc(-c2coc3cc(OCCNC4CCCC4)ccc3c2=O)cc1`: the figures for the half-maximal inhibitory concentration (IC50) at Histamine H3 receptor [1] (read-out: IC50), on Acetylcholinesterase (read-out: IC50) and on Cholinesterase (read-out: IC50) were over 50 µM, 4.5 µM and 5.98 µM, respectively. Also, the figures for the inhibition (against Histamine H3 receptor [2]; in [4]) were 47.1% and 78.5%, respectively. Further, the Activity in series [3] came to 0.01 equiv/µM.
For `Cc1c(C)c2c(c(C)c1O)CCC(C)(C(=O)O)O2` (stereo not given), in series [3], the Activity was found to be 1 equiv/µM.
In the case of `CCN(C)CCCOc1ccc2c(=O)c(-c3ccc(OC)cc3)coc2c1`, the concentration for half-maximal inhibition (IC50) on Histamine H3 receptor [1] (read-out: IC50) is 0.52 µM; on Acetylcholinesterase (read-out: IC50) it was 22.6 µM. The Activity in series [3] stood at 0.12 equiv/µM.
For the compound `COc1ccc(-c2coc3cc(OCCNC4CCCCC4)ccc3c2=O)cc1`, the half-inhibitory concentration (IC50) is over 50 µM at Histamine H3 receptor [1] (read-out: IC50), 5 µM on Acetylcholinesterase (read-out: IC50) and 21.6 µM on Cholinesterase (read-out: IC50). The figures for the inhibition (at Histamine H3 receptor [2]; in series [4]) were 41% and 73.7%, respectively. In series [3], the Activity worked out at 0.01 equiv/µM.
Regarding `O=c1c(-c2ccc(O)cc2)coc2cc(OCCCCN3CCCCC3)ccc12`, the IC50 at Histamine H3 receptor [1] (read-out: IC50) was over 50 µM; on Acetylcholinesterase (read-out: IC50) it was 26.8 µM; at Cholinesterase (read-out: IC50), 24.8 µM. The figures for the inhibition (against Histamine H3 receptor [2]; in series [4]) were 6.88% and 63.4%, respectively. Besides, the Activity in series [3] amounted to 0.88 equiv/µM.
As for `O=c1c(-c2ccc(OCCN3CCCCC3)cc2)coc2cc(OCCN3CCCC3)ccc12`, the IC50 on Histamine H3 receptor [1] (read-out: IC50) turned out to be 2.07 µM; at Acetylcholinesterase (read-out: IC50), 0.71 µM; at Cholinesterase (read-out: IC50), 4.55 µM. Also, the Activity in series [3] came out at 0.14 equiv/µM.
Consider `CCN(C)CCCCOc1ccc2c(=O)c(-c3ccc(OC)cc3)coc2c1`, for which the concentration for half-maximal inhibition (IC50) was 0.43 µM on Histamine H3 receptor [1] (read-out: IC50) and 9.47 µM at Acetylcholinesterase (read-out: IC50). Moreover, the Activity in [3] was found to be 0.11 equiv/µM.
For the compound `O=c1c(-c2ccc(OCCN3CCCCC3)cc2)coc2cc(OCCN3CCCCC3)ccc12`, the IC50 at Histamine H3 receptor [1] (read-out: IC50) was 1.94 µM; at Acetylcholinesterase (read-out: IC50) it was 0.35 µM; at Cholinesterase (read-out: IC50) it was 2.92 µM. For the same compound, the inhibition against Histamine H3 receptor [2] stood at 71.5%; in series [4], 82.8%. The Activity in [3] amounted to 0.14 equiv/µM.
Take `COc1cc2c(cc1OC)C(=O)C(CC1CCN(Cc3ccccc3)CC1)C2` (stereo not given) [DONEPEZIL]: the cytotoxic concentration (CC50) at 72 h in series [5] (sh-sy5y) amounted to 25.1 µM. Besides, the outcome in the series on SH-SY5Y, in the series on BV-2 [6] and with BV-2 [7] was inactive.
Turning to `COc1ccc(-c2coc3cc(OCCNC(=O)OC(C)(C)C)ccc3c2=O)cc1`, the half-inhibitory concentration (IC50) result against Histamine H3 receptor [1] (u2os), at Acetylcholinesterase and at Cholinesterase was “Not Active” each time. Besides, the Activity in series [3] came out at 0.05 equiv/µM. Also, the inhibition in series [4] was -0.17%.
Regarding `COc1ccc(-c2coc3cc(OCCNc4c5c(nc6ccccc46)CCCC5)ccc3c2=O)cc1`, the figures for the IC50 on Histamine H3 receptor [1] (read-out: IC50), at Acetylcholinesterase (read-out: IC50) and at Cholinesterase (read-out: IC50) were over 10 µM, 0.96 µM and 0.38 µM, respectively. Also, the inhibition against Histamine H3 receptor [2] was determined as 60.5%; in [4], 85.8%. Besides, the Activity in series [3] came to 0.01 equiv/µM.
With `COc1ccc(-c2coc3cc(OCCN4C(=O)c5ccccc5C4=O)ccc3c2=O)cc1`, the IC50 result on Histamine H3 receptor [1] (u2os) was “Not Active”; on Acetylcholinesterase (read-out: IC50) it was over 50 µM; against Cholinesterase, “Not Active”. Moreover, the Activity in series [3] is 0.01 equiv/µM. The inhibition in series [4] was 11.2%.
